Source: ChEMBL document CHEMBL2346635, “6-Oxo and 6-thio purine analogs as antimycobacterial agents” (Bioorg Med Chem, 2013)
Values after ≈ are worked out from the molar mass of the structure shown. Active and inactive are the calls of the source. The rule behind the calls is not given here.

Tests used:
[1] = system: Mycobacterium tuberculosis; experiment: Antimycobacterial activity against Mycobacterium tuberculosis H37Rv ATCC 27294 assessed as growth inhibition by radiometric BACTEC assay; type: functional
[2] = system: Mycobacterium tuberculosis; experiment: Antimycobacterial activity against Mycobacterium tuberculosis H37Rv ATCC 27294 assessed as growth inhibition at 6.25 ug/ml by radiometric BACTEC assay; type: functional
Procedure, shortened: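 Primary screen at a single 6.25 µg/mL in radiometric BACTEC 12B medium. Value is percent growth inhibition.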

[3] = Selectivity index, ratio of CC50 for african green monkey Vero cells to MIC for Mycobacterium tuberculosis H37Rv ATCC 27294; type: functional
Procedure, shortened: (§1)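 SI calculated as VERO CC50 (non-radioactive proliferation assay) divided by H37Rv MIC90 from radiometric BACTEC in 12B medium.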

[4] = (§2) Cytotoxicity against african green monkey Vero cells by non-radioactive cell proliferation assay; type: cell-based; conditions: chlorocebus sabaeus, Vero cells
[5] = system: Mycobacterium tuberculosis; experiment: Antimycobacterial activity against Mycobacterium tuberculosis Erdman assessed as growth inhibition by Alamar blue assay; type: functional
[6] = system: Mycobacterium tuberculosis; experiment: Antimycobacterial activity against Mycobacterium tuberculosis H37Rv ATCC 27294 assessed as growth inhibition by Alamar blue assay; type: functional
[7] = system: Mycobacterium tuberculosis; experiment: Antimycobacterial activity against Mycobacterium tuberculosis H37Rv ATCC 27294 assessed as growth inhibition by radiometric BACTEC assay in presence of 6.5 uM beta-lactam antibiotic, Meropenem; type: functional
[8] = Selectivity index, ratio of IC50 for african green monkey Vero cells to MIC for Mycobacterium tuberculosis H37Rv ATCC 27294; type: functional
Procedure, shortened: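 SI taken as CC50 in VERO cells divided by MIC90 against Mtb H37Rv (ATCC 27294). CC50 comes from a non-radioactive cell proliferation assay run alongside the MIC determination. MIC90 is the lowest concentration giving ≥90% growth inhibition in a radiometric BACTEC 12B-medium assay.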

Vero = experiment: as §2; type: cell-based; conditions: chlorocebus sabaeus, vero
[9] = system: Mycobacterium tuberculosis; experiment: Antitubercular activity against Mycobacterium tuberculosis infected in gamma interferon gene-disrupted (GKO) C57BL/6 mouse model assessed as reduction of bacterial load in spleen; type: functional
[10] = system: Mycobacterium tuberculosis; experiment: Antitubercular activity against Mycobacterium tuberculosis infected in gamma interferon gene-disrupted (GKO) C57BL/6 mouse model assessed as reduction of bacterial load in lungs; type: functional
Mus musculus = experiment: Acute toxicity in mouse infected with Mycobacterium tuberculosis at 100 to 500 mg/kg; type: organism-based; design: dose 100-500 mg/kg; conditions: in vivo
[11] = system: Mycobacterium tuberculosis; experiment: Antimycobacterial activity against p-aminosalicylic acid-resistant Mycobacterium tuberculosis assessed as growth inhibition by Alamar blue assay; type: functional
[12] = system: Mycobacterium tuberculosis; experiment: Antimycobacterial activity against Mycobacterium tuberculosis H37Ra ATCC 25177 assessed as growth inhibition by Alamar blue microdilution broth assay; type: functional
Procedure, shortened: (§3)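 Alamar blue colorimetric microdilution in Middlebrook 7H9 broth with 0.2% glycerol and ADC enrichment. Primary screen at 1.28 and 12.8 µg/mL. Actives (≤12.8 µg/mL) retested in two-fold dilutions. MIC99 is the lowest concentration giving complete growth inhibition.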

[13] = Selectivity index, ratio of CC50 for african green monkey Vero cells to MIC90 for Mycobacterium tuberculosis H37Rv ATCC 27294; type: functional; procedure, shortened: as §1
Mycobacterium avium = experiment: Antimycobacterial activity against Mycobacterium avium Nj211 assessed as growth inhibition by Alamar blue microdilution broth assay; type: functional; procedure, shortened: as §3

| Structure (SMILES) | MIC [1] | inhibition [2] | Selectivity Index [3] | CC50 [4] | MIC90 [5] | MIC90 [6] | inhibition at 6.25 µg/mL [2] | log10cfu [9] | log10cfu [10] | Activity (Mus musculus) | other results |
| --- | --- | --- | --- | --- | --- | --- | --- | --- | --- | --- | --- |
| CCCCCCCCCCSc1ncnc2c1ncn2CC(=O)OC(C)(C)C | 3.13 µg/mL (≈ 7.7 µM) | inactive | >3.19 | > 10 µg/mL | – | – | – | – | – | – | – |
| CCCCCCCCCCSc1ncnc2c1ncn2CC(=O)OCC | 1.56 µg/mL (≈ 4.12 µM) | inactive | >40 | > 62.5 µg/mL | 12.5 µg/mL (≈ 33 µM) | 6.25 µg/mL (≈ 16.5 µM) | – | – | – | – | – |
| CSc1ncnc2c1ccn2CC(=O)Nc1ccc(C)c(C)c1 | – | inactive | – | – | – | – | – | – | – | – | IC90 [1]: > 100 µM; IC90 [7]: 7.31 µM |
| Cc1nc(N)c2ncn([C@@H]3O[C@H](CO)[C@@H](O)[C@H]3O)c2n1 [2-METHYLADENOSINE] | 3 µg/mL (≈ 10.7 µM) | – | – | – | – | – | 99% | – | – | – | Selectivity Index [8]: >1000; IC50 (Vero): 1000 µg/mL (≈ 3560 µM) |
| CCCCCCCCCCCCSc1ncnc2c1ncn2CC(=O)OCC | 0.78 µg/mL (≈ 1.92 µM) | inactive | >12.8 | > 10 µg/mL | 3.13 µg/mL (≈ 7.7 µM) | 3.13 µg/mL (≈ 7.7 µM) | – | 0.2 | 0.46 | Non-toxic | MIC90 [11]: 3.13 µg/mL (≈ 7.7 µM) |
| CCCCCCCCCCCCOc1nc(N)nc2[nH]cnc12 | – | – | – | – | – | – | 94% | -0.05 | -0.141 | Non-toxic | MIC90 [1]: 0.78 µg/mL (≈ 2.44 µM); MIC99 [12]: > 6.4 µg/mL; Selectivity Index [13]: >12.8; CC50 (Vero): > 10 µg/mL; MIC99 (Mycobacterium avium): > 6.4 µg/mL |
